High-throughput results as filed in PubChem BioAssay.
A selection: hits, their analogues and other compounds. The true share with any hit is near 2.1%.
PGC1a acetyl inh: inhibitors of PGC1a acetylation signal, primary screen, cell-based, U2OS, AlphaScreen, inhibitor mode; AlphaScreen anti-acetyl-lysine; with virally co-expressed GCN5 acetyltransferase; inhibition, % at 15.6 µM; hit rate 0.17% among 350,000; AID 651687, 2012;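 active means every replicate shows inhibition of at least 40%; inconclusive means mean inhibition at least 40% but some replicate below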;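 further: 0% = neutral control wells and 100% = positive control wells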
MLL AF4-AF9 inh: inhibitors of AF4 peptide binding to AF9, primary screen, biochemical, AlphaScreen, biotin-AF4 peptide, FLAG-AF9, single point. Protein AF-9 (Homo sapiens), P42568. inhibition, % at 10 µM. hit rate 0.47% among 350,000. AID 651704, 2012;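 active means every replicate reaching a set inhibition limit, whatever the replicate mean, cut at about 25% in these data; inconclusive means mean inhibition reaches that limit but some replicates miss it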;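 further: 0% = plate neutral control median and 100% = total signal loss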
Target sequence (P42568 whole entry, looked up): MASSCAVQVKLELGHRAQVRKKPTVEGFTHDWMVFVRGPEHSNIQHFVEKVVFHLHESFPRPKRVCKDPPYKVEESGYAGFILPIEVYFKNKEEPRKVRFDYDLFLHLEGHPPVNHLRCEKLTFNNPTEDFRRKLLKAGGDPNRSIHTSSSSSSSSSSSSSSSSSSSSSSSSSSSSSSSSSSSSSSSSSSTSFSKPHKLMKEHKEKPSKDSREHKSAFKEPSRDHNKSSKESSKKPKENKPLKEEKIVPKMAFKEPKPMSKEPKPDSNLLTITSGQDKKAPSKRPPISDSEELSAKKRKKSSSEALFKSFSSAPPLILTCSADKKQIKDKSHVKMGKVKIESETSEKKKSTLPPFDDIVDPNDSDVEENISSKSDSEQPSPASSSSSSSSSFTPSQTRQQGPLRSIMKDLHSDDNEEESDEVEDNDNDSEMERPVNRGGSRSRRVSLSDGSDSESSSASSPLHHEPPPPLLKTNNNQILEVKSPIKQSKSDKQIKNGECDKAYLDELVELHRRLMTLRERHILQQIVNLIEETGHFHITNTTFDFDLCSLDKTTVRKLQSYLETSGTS
GSIS activator: GLuc luminescence reporter in INS-1E cells, primary screen for activators of glucose-dependent secretion of insulin; INS-1E GLuc reporter insulin secretion, 2-3 h; activation, % at 16.6 µM; hit rate 0.61% among 370,000;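 active means lowest replicate activation of at least 40%, so every replicate reaches that level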;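 further: 0% = median of neutral control wells and 100% = median of IBMX positive control wells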
EWS-Fli inh: EWS/Fli-driven NR0B1 reporter inhibitors, primary screen, A673 cells, NR0B1 luciferase, luminescence, MLPCN library; viability-normalised; inhibition, % at 12.6 µM; hit rate 0.67% among 350,000; AID 651661, 2012;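 active means mean inhibition of at least 50% after viability correction, with every replicate also passing that limit; inconclusive means mean reaches 50% but only one of two replicates passes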;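 further: firefly luciferase signal divided by Alamar Blue viability fluorescence both relative to DMSO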
PAX8 inh HTS: inhibitors of PAX8-driven TPO luciferase reporter, primary screen, RMG-I cells, single concentration; SteadyGlo, 24 h; inhibition, % at 12.6 µM; hit rate 1.2% among 360,000; AID 652154, 2013;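 active means mean replicate inhibition at least 60% with every replicate also reaching 60%; inconclusive means only one of the two criteria is met; inactive means mean below 60% and not all replicates reaching 60%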;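 further: luciferase light reporting Pax8 driven TPO promoter activity; plate controls were median of neutral control wells for no effect and mitoxantrone controls for full effect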
XiGFP reactiv: activators of inactive X chromosome reactivation, primary screen, imaging, XiGFP fibroblasts, GFP high-content imaging, set 2; activation, % at 7.58 µM; hit rate 0.055% among 360,000; XiGFP mouse fibroblasts, % GFP-positive cells imaging, 3 d; cells co-treated with 5-aza-dC sensitizer; scaled so ellipticine positive control = 100%; AID 743238, 2013;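 active means mean normalized replicate activation at least 10% and every replicate at or above 10%; inconclusive means only one of the two criteria met; inactive means mean below 10% and not all replicates reach 10%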;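 further: 0% = median of on-plate neutral control wells and 100% = ellipticine 6 µM median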
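Material: XiGFP fibroblasts, SV40-immortalized; Buffer or medium: DMEM containing 5-aza-dC; Compound dosing: single point; Times: 3 days compound exposure.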
Active calls of the source: *; ? = inconclusive; nt = no result shown; ! = a repeat was not active.

SMILES	PGC1a acetyl inh	MLL AF4-AF9 inh	GSIS activator	EWS-Fli inh	PAX8 inh HTS	XiGFP reactiv
O=S(=O)(c1ccccc1F)N1C[C@@H]2N[C@H](C1)C2c1ccc(/C=C/c2ccccc2)cc1 (some centres undefined)	1	1	171*!	-5	0	0
O=c1cc(Cl)[nH]c(=O)n1CCNc1ncc(C(F)(F)F)cc1Cl	-7	nt	3	nt	nt	nt
C=C1[C@@H](O)[C@H](CC(C)C)N(Cc2ccccc2Br)S1(=O)=O	-10	nt	45*	15	30	0
CC(=O)Cn1ncc(Br)c(Br)c1=O	nt	0	53	30	84*	2
C[C@@H]1CCCCO[C@@H](CN(C)S(=O)(=O)c2ccc(Cl)cc2)[C@H](C)CN([C@@H](C)CO)C(=O)c2cc(NC(=O)Nc3ccc(F)cc3)ccc2O1	-5	-4	16	8	22	0
Cc1ccc(C)c(S(=O)(=O)Nc2ccc(C(=O)N3CCC3)cc2)c1	nt	-2	43*	13	2	0
O=C(O)c1ccc(NC2=C/C(=N/S(=O)(=O)c3ccccc3)c3ccccc3C2=O)cc1	4	14	-53	27	80*	0
CO[C@@H]1CN(C)C(=O)c2cc(NC(=O)C3CCOCC3)ccc2OC[C@@H](C)N(Cc2nccs2)C[C@H]1C	3	-2	2	1	-4	0
Cc1cc(C(=O)Nc2cccc3c2O[C@@H](CN(C)Cc2ccc(-c4ccccc4)cc2)[C@H](C)CN([C@H](C)CO)C3=O)n(C)n1	2	-3	-21	-14	70*	0
COc1ccccc1C#Cc1cnc2c(c1)C(=O)N([C@H](C)CO)C[C@H](C)[C@@H](CN(C)C(C)=O)O2	9	1	-4	-14	nt	-2
O=C(NC1CCCCC1)N1CC(=O)N2[C@H](CO)[C@@H](c3ccc(/C=C/c4ccccc4)cc3)[C@@H]2C1	0	1	-10	-9	7	0
CC(=O)N(C)C[C@@H]1Oc2cc(-c3ccc(C)cc3)ccc2S(=O)(=O)N([C@@H](C)CO)C[C@H]1C	-4	-2	1	-1	nt	0
C[C@H]1CN(C)C(=O)c2cccc(NS(C)(=O)=O)c2O[C@@H]1CN(C)C	nt	nt	-2	nt	nt	0
C[C@@H]1CCCCO[C@H](CN(C)C(=O)Nc2ccc(F)cc2)[C@@H](C)CN([C@@H](C)CO)C(=O)c2cc(NC(=O)Nc3ccc(C(F)(F)F)cc3)ccc2O1	-1	-10	-3	-1	95*	0
CC(C)NC(=S)N/N=C/c1ccc2c(c1)OCCO2	nt	-10	-8	83*	-4	0
CCC(=O)N1CC(=O)N2[C@H](CO)[C@H](c3ccc(-c4ccccc4C)cc3)[C@@H]2C1	-12	-1	4	-5	-9	0
C[C@H](CO)N1C[C@H](C)[C@@H](CN(C)C(=O)Nc2ccnc(N3CCOCC3)c2)OCc2cnnn2CCCC1=O	-6	2	3	7	91*!	0
CSc1nc(N)n2nc(C)cc2n1	nt	-1	1	-7	-10	0
COc1ccc(CCNS(=O)(=O)c2c(C)nc3scc(C)n3c2=O)cc1OC	2	2	26	2	-11	0
C[C@@H]1CN([C@@H](C)CO)C(=O)c2cc(NC(=O)NC3CCCCC3)ccc2O[C@@H](C)CCCCO[C@H]1CN(C)Cc1ccc(C(F)(F)F)cc1	5	-2	-12	-13	78*	0
CS(=O)(=O)Nc1ccc2c(c1)[C@@H]1C[C@H](CC(=O)NCc3ccc(Oc4ccccc4)cc3)O[C@H](CO)[C@@H]1O2	-4	0	-9	6	12	0
COCCn1c(SC(C)C(=O)Nc2ncc(Cl)cc2Cl)nc2ccccc21 (centres undefined)	44*	nt	nt	nt	nt	nt
COc1cc(OC)c(C(=O)Nc2ccc3ccccc3c2)cc1OC	-14	nt	nt	nt	nt	nt
COc1ccc(CN(C)C(=O)COC(=O)c2ccc3c(c2)OCO3)cc1OC	25	nt	64*	nt	nt	nt
COc1ccc(CN(C)C[C@@H]2Oc3ccc(NC(=O)Nc4ccc5c(c4)OCO5)cc3CC(=O)N([C@@H](C)CO)C[C@H]2C)cc1	-10	27*	-7	10	11	0
COc1ccc(/C=C2\SC(=S)N(CCCC(=O)N3CCN(C)CC3)C2=O)cc1	nt	21	-8	4	30	0
CC(C)c1ccc2c(c1)CC[C@H]1[C@](C)(CN)CCC[C@]21C	2	3	nt	50	-6	0
